Test results reported in ChEMBL document CHEMBL5104202, “Structure-Uptake Relationship Studies of Oxazolidinones in Gram-Negative ESKAPE Pathogens” (J Med Chem, 2022).
Values after ≈ are worked out from the molar mass of the structure shown.

Experiments:
Klebsiella pneumoniae [1] = assay: Antibacterial activity against multidrug resistant Klebsiella pneumoniae ATCC43816 assessed as inhibition of bacterial growth incubated for 24 hrs in M9-MOPS medium by twofold serial dilution method; type: functional
Klebsiella pneumoniae [2] = assay: Antibacterial activity against multidrug resistant Klebsiella pneumoniae ATCC43816 assessed as inhibition of bacterial growth incubated for 24 hrs in MHI medium by twofold serial dilution method; type: functional
Klebsiella aerogenes [3] = assay: Antibacterial activity against multidrug resistant Klebsiella aerogenes ATCC13048 assessed as inhibition of bacterial growth incubated for 24 hrs in M9-MOPS medium by twofold serial dilution method; type: functional
Klebsiella pneumoniae [4] = assay: Antibacterial activity against multidrug resistant Klebsiella pneumoniae ATCC13883 assessed as inhibition of bacterial growth incubated for 24 hrs in M9-MOPS medium by twofold serial dilution method; type: functional
Klebsiella pneumoniae [5] = assay: Antibacterial activity against multidrug resistant Klebsiella pneumoniae ATCC13883 assessed as inhibition of bacterial growth incubated for 24 hrs in MHI medium by twofold serial dilution method; type: functional
Pseudomonas aeruginosa [6] = assay: Antibacterial activity against multidrug resistant Pseudomonas aeruginosa BAA 2109 assessed as inhibition of bacterial growth incubated for 24 hrs in […] medium by twofold serial dilution method; type: functional
Pseudomonas aeruginosa [7] = assay: Antibacterial activity against multidrug resistant Pseudomonas aeruginosa BAA 2109 assessed as inhibition of bacterial growth incubated for 24 hrs in MHI medium by twofold serial dilution method; type: functional
Pseudomonas aeruginosa [8] = assay: Antibacterial activity against multidrug resistant Pseudomonas aeruginosa BAA 2108 assessed as inhibition of bacterial growth incubated for 24 hrs in M9-MOPS medium by twofold serial dilution method; type: functional
Pseudomonas aeruginosa [9] = assay: Antibacterial activity against multidrug resistant Pseudomonas aeruginosa BAA 2108 assessed as inhibition of bacterial growth incubated for 24 hrs in MHI medium by twofold serial dilution method; type: functional
Acinetobacter baumannii [10] = assay: Antibacterial activity against multidrug resistant Acinetobacter baumannii Ab5075 assessed as inhibition of bacterial growth incubated for 24 hrs in M9-MOPS medium by twofold serial dilution method; type: functional
Acinetobacter baumannii [11] = assay: Antibacterial activity against multidrug resistant Acinetobacter baumannii Ab5075 assessed as inhibition of bacterial growth incubated for 24 hrs in MHI medium by twofold serial dilution method; type: functional
Acinetobacter baumannii [12] = assay: Antibacterial activity against multidrug resistant Acinetobacter baumannii AYE assessed as inhibition of bacterial growth incubated for 24 hrs in M9-MOPS medium by twofold serial dilution method; type: functional
Acinetobacter baumannii [13] = assay: Antibacterial activity against multidrug resistant Acinetobacter baumannii AYE assessed as inhibition of bacterial growth incubated for 24 hrs in MHI medium by twofold serial dilution method; type: functional
Acinetobacter baumannii [14] = assay: Antibacterial activity against efflux pump lacking Acinetobacter baumannii assessed as inhibition of bacterial growth; type: functional, organism-based
Acinetobacter baumannii [15] = assay: Antibacterial activity against efflux pump lacking/recombinant OM pore producing Acinetobacter baumannii assessed as inhibition of bacterial growth; type: functional, organism-based
Acinetobacter baumannii [16] = assay: Antibacterial activity against recombinant OM pore producing Acinetobacter baumannii assessed as inhibition of bacterial growth; type: functional, organism-based
Acinetobacter baumannii [17] = assay: Antibacterial activity against wild type Acinetobacter baumannii assessed as inhibition of bacterial growth; type: functional, organism-based
Escherichia coli [18] = assay: Antibacterial activity against wild type Escherichia coli assessed as inhibition of bacterial growth; type: functional, organism-based
Escherichia coli [19] = assay: Antibacterial activity against recombinant OM pore producing Escherichia coli assessed as inhibition of bacterial growth; type: functional, organism-based
Escherichia coli [20] = assay: Antibacterial activity against efflux pump lacking Escherichia coli assessed as inhibition of bacterial growth; type: functional, organism-based
Escherichia coli [21] = assay: Antibacterial activity against efflux pump lacking/recombinant OM pore producing Escherichia coli assessed as inhibition of bacterial growth; type: functional, organism-based
Pseudomonas aeruginosa [22] = assay: Antibacterial activity against wild type Pseudomonas aeruginosa assessed as inhibition of bacterial growth; type: functional, organism-based
Pseudomonas aeruginosa [23] = assay: Antibacterial activity against recombinant OM pore producing Pseudomonas aeruginosa assessed as inhibition of bacterial growth; type: functional, organism-based
Pseudomonas aeruginosa [24] = assay: Antibacterial activity against efflux pump lacking Pseudomonas aeruginosa assessed as inhibition of bacterial growth; type: functional, organism-based
Pseudomonas aeruginosa [25] = assay: Antibacterial activity against efflux pump lacking/recombinant OM pore producing Pseudomonas aeruginosa assessed as inhibition of bacterial growth; type: functional, organism-based
Klebsiella pneumoniae [26] = assay: Antibacterial activity against multidrug resistant Klebsiella pneumoniae ATCC43816 assessed as inhibition of bacterial growth incubated for 24 hrs in MHI medium by twofold serial dilution method; conditions: ATCC43816, 24 h
Klebsiella aerogenes [27] = assay: Antibacterial activity against multidrug resistant Klebsiella […] assessed as inhibition of bacterial growth incubated for 24 hrs in MHI medium by twofold serial dilution method; type: functional
Acinetobacter baumannii [28] = assay: Antibacterial activity against efflux pump lacking/recombinant OM pore producing Acinetobacter baumannii incubated for 24 hrs by twofold serial dilution method; type: functional
Procedure, shortened: (§1)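 MICs by twofold serial dilution in 96-well plates from 10 mM DMSO stocks. Cultures grown in the indicated media; for E. coli, A. baumannii and P. aeruginosa, inducers were 0.1% arabinose, 1% arabinose and 0.1 mM IPTG respectively.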

Escherichia coli [29] = assay: Antibacterial activity against efflux pump lacking/recombinant OM pore producing Escherichia coli incubated for 24 hrs by twofold serial dilution method; type: functional
Procedure, shortened: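 E. coli efflux-knockout/hyperporinated strain grown in M9 medium with 50 mM MOPS (pH 7.2) and 0.2% xylose. OM pore induced with 0.1% arabinose. Compounds come from 10 mM DMSO stocks and are twofold serially diluted in 96-well plates.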

Pseudomonas aeruginosa [30] = assay: Antibacterial activity against efflux pump lacking/recombinant OM pore producing Pseudomonas aeruginosa incubated for 24 hrs by twofold serial dilution method; type: functional; procedure, shortened: as §1
Escherichia coli [31] = assay: Antibacterial activity against Escherichia coli SQ110 DTC G2032A incubated for 24 hrs by twofold serial dilution method; type: functional
Procedure, shortened: (§2)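 E. coli SQDTC (TolC-deficient, single rRNA operon) carrying LZD-resistant 23S rRNA substitutions. Compounds come from 10 mM DMSO stocks and are twofold serially diluted in 96-well plates.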

Escherichia coli [32] = assay: Antibacterial activity against Escherichia coli SQ110 DTC incubated for 24 hrs by twofold serial dilution method; type: functional; procedure, shortened: as §1
Escherichia coli [33] = assay: Antibacterial activity against Escherichia coli SQ110 incubated for 24 hrs by twofold serial dilution method; type: functional; procedure, shortened: as §1
Escherichia coli [34] = assay: Antibacterial activity against Escherichia coli SQ110 DTC C2610A incubated for 24 hrs by twofold serial dilution method; type: functional; procedure, shortened: as §2
Staphylococcus aureus = assay: Antibacterial activity against Staphylococcus aureus ATCC 25923 incubated for 24 hrs by twofold serial dilution method; type: functional; procedure, shortened: as §1

| Structure (SMILES) | MIC (Klebsiella pneumoniae [1]) [µM] | MIC (Klebsiella pneumoniae [2]) [µM] | MIC (Klebsiella aerogenes [3]) [µM] | MIC (Klebsiella pneumoniae [4]) [µM] | MIC (Klebsiella pneumoniae [5]) [µM] | MIC (Pseudomonas aeruginosa [6]) [µM] | MIC (Pseudomonas aeruginosa [7]) [µM] | MIC (Pseudomonas aeruginosa [8]) [µM] | MIC (Pseudomonas aeruginosa [9]) [µM] | MIC (Acinetobacter baumannii [10]) [µM] | MIC (Acinetobacter baumannii [11]) [µM] | MIC (Acinetobacter baumannii [12]) [µM] | MIC (Acinetobacter baumannii [13]) [µM] | IC50 (Acinetobacter baumannii [14]) [µM] | IC50 (Acinetobacter baumannii [15]) [µM] | IC50 (Acinetobacter baumannii [16]) [µM] | IC50 (Acinetobacter baumannii [17]) [µM] | IC50 (Escherichia coli [18]) [µM] | IC50 (Escherichia coli [19]) [µM] | IC50 (Escherichia coli [20]) [µM] | other results |
| --- | --- | --- | --- | --- | --- | --- | --- | --- | --- | --- | --- | --- | --- | --- | --- | --- | --- | --- | --- | --- | --- |
| O=C1O[C@@H](CO)CN1c1ccc(-c2cccc(CO)c2)c(F)c1 | > 200 | > 200 | > 200 | 200 (≈ 63.5 µg/mL) | > 200 | > 200 | > 200 | > 200 | > 200 | 200 (≈ 63.5 µg/mL) | > 200 | 200 (≈ 63.5 µg/mL) | > 200 | 5.4 | 7.6 | 10.8 | 45.8 | 66.9 | 1.5 | 1.5 | IC50 (Escherichia coli [21]): 2 µM; IC50 (Pseudomonas aeruginosa [22]): > 100 µM; IC50 (Pseudomonas aeruginosa [23]): > 100 µM; IC50 (Pseudomonas aeruginosa [24]): 15.5 µM; IC50 (Pseudomonas aeruginosa [25]): 13 µM; MIC (Klebsiella pneumoniae [26]): > 200 µM |
| NCc1ccc(-c2ccc(N3C[C@H](CO)OC3=O)cc2F)cc1O | 100 (≈ 33.2 µg/mL) | > 200 | 12.5 (≈ 4.15 µg/mL) | 50 (≈ 16.6 µg/mL) | > 200 | > 200 | > 200 | > 200 | > 200 | > 200 | > 200 | > 200 | > 200 | 15.4 | 15.4 | 37.6 | 37.6 | 66.1 | 23.3 | 10 | MIC (Klebsiella aerogenes [27]): 200 µM (≈ 66.5 µg/mL); IC50 (Escherichia coli [21]): 10.3 µM; IC50 (Pseudomonas aeruginosa [22]): 55.9 µM; IC50 (Pseudomonas aeruginosa [23]): 40.8 µM; IC50 (Pseudomonas aeruginosa [24]): 2.2 µM; IC50 (Pseudomonas aeruginosa [25]): 0.2 µM; MIC (Acinetobacter baumannii [28]): 25 µM; MIC (Escherichia coli [29]): 50 µM; MIC (Pseudomonas aeruginosa [30]): 6.25 µM; MIC (Escherichia coli [31]): 100 µM (≈ 33.2 µg/mL); MIC (Escherichia coli [32]): 25 µM (≈ 8.31 µg/mL); MIC (Escherichia coli [33]): > 100 µM; MIC (Escherichia coli [34]): 50 µM (≈ 16.6 µg/mL) |
| NCc1ccc(-c2ccc(N3C[C@H](CO)OC3=O)cc2F)cc1 | 200 (≈ 63.3 µg/mL) | > 200 | 100 (≈ 31.6 µg/mL) | 100 (≈ 31.6 µg/mL) | > 200 | > 200 | > 200 | > 200 | > 200 | > 200 | > 200 | > 200 | > 200 | 17.7 | 8.2 | 14.3 | 54.5 | 18.1 | 2.6 | 1.7 | IC50 (Escherichia coli [21]): 2.6 µM; IC50 (Pseudomonas aeruginosa [22]): 23 µM; IC50 (Pseudomonas aeruginosa [23]): 26.3 µM; IC50 (Pseudomonas aeruginosa [24]): 3.3 µM; IC50 (Pseudomonas aeruginosa [25]): 8.1 µM; MIC (Acinetobacter baumannii [28]): 25 µM; MIC (Escherichia coli [29]): > 100 µM; MIC (Pseudomonas aeruginosa [30]): 12.5 µM; MIC (Escherichia coli [31]): 100 µM (≈ 31.6 µg/mL); MIC (Staphylococcus aureus): 6.25 µM (≈ 1.98 µg/mL); MIC (Escherichia coli [32]): 50 µM (≈ 15.8 µg/mL); MIC (Escherichia coli [33]): > 100 µM; MIC (Escherichia coli [34]): 50 µM (≈ 15.8 µg/mL); MIC (Klebsiella pneumoniae [26]): > 200 µM |
| O=C1O[C@@H](CO)CN1c1ccc(-c2ccncc2)c(F)c1 | 200 (≈ 57.7 µg/mL) | > 200 | 200 (≈ 57.7 µg/mL) | 100 (≈ 28.8 µg/mL) | 200 (≈ 57.7 µg/mL) | > 200 | > 200 | ≥ 200 | ≥ 200 | 100 (≈ 28.8 µg/mL) | > 200 | 100 (≈ 28.8 µg/mL) | > 200 | 1.4 | 1.4 | 16.5 | 16.5 | 44.3 | 5.6 | 0.8 | MIC (Klebsiella aerogenes [27]): 200 µM (≈ 57.7 µg/mL); IC50 (Escherichia coli [21]): 1.3 µM; IC50 (Pseudomonas aeruginosa [22]): 44.2 µM; IC50 (Pseudomonas aeruginosa [23]): 48.2 µM; IC50 (Pseudomonas aeruginosa [24]): 8.1 µM; IC50 (Pseudomonas aeruginosa [25]): 2.9 µM; MIC (Acinetobacter baumannii [28]): 6.25 µM; MIC (Escherichia coli [29]): 6.25 µM; MIC (Pseudomonas aeruginosa [30]): 3.12 µM; MIC (Escherichia coli [31]): 25 µM (≈ 7.21 µg/mL); MIC (Staphylococcus aureus): 1.56 µM (≈ 0.45 µg/mL); MIC (Escherichia coli [32]): 6.25 µM (≈ 1.8 µg/mL); MIC (Escherichia coli [33]): > 100 µM; MIC (Escherichia coli [34]): 6.25 µM (≈ 1.8 µg/mL) |
